Assay results as given in ChEMBL document CHEMBL1914423, “New imidazo[2,1-b]thiazole derivatives: synthesis, in vitro anticancer evaluation, and in silico studies” (Eur J Med Chem, 2011).

Experiments:
Format in all cases: functional
MCF7 = test: Anticancer activity against human MCF7 cells after 48 hrs by SRB assay; conditions: MCF7, 48 h
Method in brief: (§1)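 NCI five-dose screen. Cells in RPMI 1640 with 5% FBS and 2 mM L-glutamine, seeded at 5000–40,000 cells/well according to doubling time, then pre-incubated 24 h at 37 °C in 5% CO2. Drugs dissolved in DMSO, five concentrations by 10-fold or 1/2-log dilution. Cells fixed with TCA, SRB-stained, A515 read. IC50 solved from [(Ti−Tz)/(C−Tz)]×100 = 50.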

IGROV-1 = test: Anticancer activity against human IGROV1 cells after 48 hrs by SRB assay; conditions: IGROV-1, 48 h; method in brief: as §1
[1] = Anticancer activity against human Hs 578T cells after 48 hrs by SRB assay; method in brief: as §1
UO-31 = test: Anticancer activity against human UO31 cells after 48 hrs by SRB assay; conditions: UO-31, 48 h
Method in brief: (§2)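 NCI-60 five-dose mode: cells in RPMI 1640 with 5% FBS and 2 mM glutamine, plated at 5000–40,000 cells/well, and preincubated 24 h, with time-zero plates TCA-fixed. Drug given at five concentrations (10-fold or ½-log serial dilutions). Cold TCA fixation 60 min at 4 °C, SRB stain, Tris solubilization, A515. IC50 taken where [(Ti−Tz)/(C−Tz)]×100 = 50.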

TK-10 = test: Anticancer activity against human TK10 cells after 48 hrs by SRB assay; conditions: TK-10, 48 h; method in brief: as §2
MDA-MB-468 = test: Anticancer activity against human MDA-MB-468 cells after 48 hrs by SRB assay; conditions: MDA-MB-468, 48 h
M14 = test: Anticancer activity against human M14 cells after 48 hrs by SRB assay; conditions: M14, 48 h; method in brief: as §1
Malme-3M = test: Anticancer activity against human MALME-3M cells after 48 hrs by SRB assay; method in brief: as §1
COLO 205 = test: Anticancer activity against human COLO205 cells after 48 hrs by SRB assay; conditions: COLO 205, 48 h; method in brief: as §1
HOP-62 = test: Anticancer activity against human HOP62 cells after 48 hrs by SRB assay; conditions: HOP-62, 48 h; method in brief: as §1
SR = test: Anticancer activity against human SR cells after 48 hrs by SRB assay; method in brief: as §2
DU-145 = test: Anticancer activity against human DU145 cells after 48 hrs by SRB assay; conditions: DU-145, 48 h; method in brief: as §1
SF-268 = test: Anticancer activity against human SF268 cells after 48 hrs by SRB assay; conditions: SF-268, 48 h
NCI-H460 = test: Anticancer activity against human NCI-H460 cells after 48 hrs by SRB assay; conditions: NCI-H460, 48 h
CAKI-1 = test: Anticancer activity against human Caki1 cells after 48 hrs by SRB assay; conditions: CAKI-1, 48 h; method in brief: as §1
NCI-H23 = test: Anticancer activity against human NCI-H23 cells after 48 hrs by SRB assay; conditions: NCI-H23, 48 h
NCI-H226 = test: Anticancer activity against human NCI-H226 cells after 48 hrs by SRB assay; conditions: NCI-H226, 48 h
HT-29 = test: Anticancer activity against human HT-29 cells after 48 hrs by SRB assay; conditions: HT-29, 48 h; method in brief: as §1
PC-3 = test: Anticancer activity against human PC3 cells after 48 hrs by SRB assay; conditions: PC-3, 48 h
SK-MEL-28 = test: Anticancer activity against human SK-MEL-28 cells after 48 hrs by SRB assay; conditions: SK-MEL-28, 48 h
RXF 393 = test: Anticancer activity against human RXF393 cells after 48 hrs by SRB assay; conditions: RXF 393, 48 h
T47D = test: Anticancer activity against human T47D cells after 48 hrs by SRB assay; method in brief: as §2
SN12C = test: Anticancer activity against human SN12C cells after 48 hrs by SRB assay
NCI-H322M = test: Anticancer activity against human NCI-H322M cells after 48 hrs by SRB assay
EKVX = test: Anticancer activity against human EKVX cells after 48 hrs by SRB assay; method in brief: as §1
SF-295 = test: Anticancer activity against human SF295 cells after 48 hrs by SRB assay; conditions: SF-295, 48 h
OVCAR-8 = test: Anticancer activity against human OVCAR8 cells after 48 hrs by SRB assay; conditions: OVCAR-8, 48 h
HL-60(TB) = test: Anticancer activity against human HL-60(TB) cells after 48 hrs by SRB assay; conditions: HL-60, 48 h
Method in brief: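 NCI-60 five-dose screen. Cells grown in RPMI 1640 with 5% FBS and 2 mM L-glutamine, seeded at 5000–40,000 cells/well, and held 24 h at 37 °C and 5% CO₂ before drug. DMSO stocks were diluted into five concentrations (10-fold or ½-log steps). Settled suspension cells were fixed with cold TCA, SRB-stained, and read at 515 nm. […] was taken where [(Ti−Tz)/(C−Tz)]×100 = 50.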

[2] = read-out: LC50 (the source's name)

## COc1cccc(-c2nc3sccn3c2-c2ccnc(NCCNC(=O)Nc3cccc(C(F)(F)F)c3)n2)c1
MCF7
  GI50: 3.12 µM
  TGI: 13.3 µM
MCF7; [2]
  CC50: > 100 µM
IGROV-1
  GI50: 3.32 µM
  TGI: 21.8 µM
IGROV-1; [2]
  CC50: > 100 µM
[1]
  GI50: 3.15 µM
  TGI: 29 µM
[1]; [2]
  CC50: > 100 µM
UO-31
  GI50: 2.88 µM
  TGI: 24.8 µM
UO-31; [2]
  CC50: > 100 µM
TK-10
  GI50: 3.6 µM
  TGI: 18.8 µM
TK-10; [2]
  CC50: > 100 µM
MDA-MB-468
  GI50: 2.63 µM
  TGI: 10.4 µM
MDA-MB-468; [2]
  CC50: > 100 µM
M14
  GI50: 2.96 µM
  TGI: 8.48 µM
M14; [2]
  CC50: 29.2 µM
Malme-3M
  GI50: 3.86 µM
  TGI: 26.8 µM
Malme-3M; [2]
  CC50: > 100 µM
COLO 205
  GI50: 5.37 µM
  TGI: 19.2 µM
COLO 205; [2]
  CC50: 58 µM
HOP-62
  GI50: 6.71 µM
  LC50 (concentration killing 50% of starting cells): > 100 µM
  TGI: 42.4 µM
SR
  GI50: 3.75 µM
  TGI: 29.7 µM
SR; [2]
  CC50: > 100 µM
DU-145
  GI50: 5.13 µM
  TGI: 95.5 µM
DU-145; [2]
  CC50: > 100 µM
SF-268
  GI50: 4.59 µM
  TGI: 43.4 µM
SF-268; [2]
  CC50: > 100 µM
NCI-H460
  GI50: 2.94 µM
  LC50: > 100 µM
  TGI: 14.4 µM
CAKI-1
  GI50: 3.5 µM
  TGI: 10.3 µM
CAKI-1; [2]
  CC50: > 100 µM
NCI-H23
  GI50: 3.42 µM
  LC50 (50% lethal concentration): > 100 µM
  TGI: 76.9 µM
NCI-H226
  GI50: 4.58 µM
  LC50 (concentration killing 50% of tumour cells): > 100 µM
  TGI: 68.6 µM
HT-29
  GI50: 3.33 µM
  TGI: 14 µM
HT-29; [2]
  CC50: > 100 µM
PC-3
  GI50: 2.47 µM
  TGI: 11.9 µM
PC-3; [2]
  CC50: > 100 µM
SK-MEL-28
  GI50: 5.36 µM
  TGI: 26.2 µM
SK-MEL-28; [2]
  CC50: > 100 µM
RXF 393
  GI50: 1.77 µM
  TGI: 3.65 µM
RXF 393; [2]
  CC50: 7.49 µM
T47D
  GI50: 3.77 µM
  TGI: 13.8 µM
T47D; [2]
  CC50: 61 µM
SN12C
  GI50: 4.03 µM
  TGI: 26.5 µM
SN12C; [2]
  CC50: > 100 µM
NCI-H322M
  GI50: 7.23 µM
  TGI: > 100 µM
NCI-H322M; [2]
  CC50: > 100 µM
EKVX
  GI50: 3.55 µM
  LC50: > 100 µM
  TGI: 59.6 µM
SF-295
  GI50: 2.8 µM
  TGI: 14.9 µM
SF-295; [2]
  CC50: > 100 µM
OVCAR-8
  GI50: 3.28 µM
  TGI: 9.79 µM
OVCAR-8; [2]
  CC50: 66.2 µM
HL-60(TB)
  GI50: 2.92 µM
  LC50: > 100 µM
  TGI: 7.43 µM
